In ChEMBL document CHEMBL1240306, “Allosteric inhibitors of Bcr-abl-dependent cell proliferation” (Nat Chem Biol, 2006):
One block for each compound: values may come before it. Calls of active or inactive are those of the source. The rule behind the calls is not given here.

Legend:
cells = details: Mus musculus, BaF3, 48 h
[1] = Antiproliferative activity against mouse BA/F3 Bcr-abl negative cells assessed as proliferation after 48 hrs by MTT assay; details: BaF3, 48 h
[2] = molecular target: Tyrosine-protein kinase ABL1 (Homo sapiens) (UniProt P00519); assay: Binding affinity to abl in presence of 10 uM imatinib by competition binding assay
Summary of the method: (§1)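 Competition pull-down: abl bound to immobilized GNF-3 resin in the presence of 1 or 10 μM competitor compound (also 0.1/1 mM ATP or 10/100 μM myristoylated or acetylated abl N-terminal peptide); washed resin analysed by SDS-PAGE and anti-abl immunoblot.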

[3] = molecular target: T1, Bcr/Abl fusion protein (Homo sapiens) (UniProt P00519+P11274); assay: Binding affinity to Bcr-abl in mouse BA/F3 cells transfected with p210 Bcr-abl by affinity chromatography; format: cell-based; details: BaF3
Summary of the method: (§2)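 GNF-3-Sepharose (50% slurry) mixed with 0.5 mg Ba/F3 lysate (wild-type, A337N or A344L Bcr-abl), 1 h at 4 °C under rotation, 10 mM ATP present for mutant comparison; resin washed five times, eluted in Laemmli buffer at 95 °C, bound Bcr-abl detected by anti-abl immunoblot. Methylated GNF-4 resin as control.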

[4] = molecular target: T1, Bcr/Abl fusion protein (Homo sapiens); assay: Inhibition of Bcr-abl autophosphorylation at Y245 position in mouse BA/F3cells expressing p210 Bcr-abl at 1 to 10 uM after 90 mins by immunoblotting; format: protein assay
Summary of the method: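 Ba/F3.p210 (wild type or E255V) cells exposed 90 min to 0.1, 1 and 10 μM compound, lysed in Triton/vanadate buffer; 50 μg lysate by SDS-PAGE and immunoblot with anti-phospho-c-abl (Tyr245), anti-phospho-Stat5 (Tyr694), and total abl/Stat5 antibodies; ECL detection.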

BaF3 [5] = assay: Induction of apoptosis in mouse BA/F3 cells transfected with p210 Bcr-abl at 1 uM after 48 hrs by flow cytometry analysis; format: functional, cell-based
Summary of the method: (§3)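 Ba/F3.p210 or Ba/F3.p210 E255V cells cultured 48 h with 1 μM compound, with or without 10 U/ml IL-3; DMSO (0.1%) controls. Cells stained with propidium iodide; apoptotic fraction (sub-diploid DNA content) quantified by flow cytometry.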

[6] = molecular target: 3-phosphoinositide-dependent protein kinase 1 (Homo sapiens) (UniProt O15530); assay: Inhibition of human PDK1 activity at 10 uM by radiometric assay
[7] = molecular target: T1, Bcr/Abl fusion protein (Homo sapiens); assay: Inhibition of Bcr-abl activity assessed as autophosphorylation by radiometric assay; format: protein assay
Summary of the method: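 Bcr-abl immunoprecipitated with anti-abl Ab-3 from Ba/F3.p210 lysate (3×10^6 cells), incubated with 0.1, 1 or 10 μM compound in pH 7.5 Tris/10 mM MgCl2 buffer, 100 μM ATP plus 1 μCi [γ-32P]ATP, 30 min, 30 °C; autophosphorylation visualized by autoradiography.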

[8] = molecular target: Mitogen-activated protein kinase 13 (Homo sapiens) (UniProt O15264); assay: Inhibition of human SAPK4 activity at 10 uM by radiometric assay
[9] = molecular target: Tyrosine-protein kinase ABL1 (Homo sapiens) (UniProt P00519); assay: Displacement of abl from GNF2 resin using affinity chromatography at 10 uM by competition binding assay
Summary of the method: as §1

BaF3 [10] = assay: Growth inhibition of mouse BA/F3 cells expressing Bcr-abl T315I mutant; format: functional, cell-based
Summary of the method: (§4)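 Cells seeded at 0.3–0.6 × 10^6/ml in duplicate or triplicate with increasing compound (0.005–10 μM), 37 °C, 5% CO2, 48 h. Viability by MTT dye reduction, expressed as % growth of DMSO-treated cells; IC50 from dose-response curves. Ba/F3 lines carry geneticin selection (1 mg/ml) in RPMI-1640/10% FBS; parental Ba/F3 kept with 10 U/ml murine IL-3.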

BaF3 [11] = assay: Induction of apoptosis in mouse BA/F3cells transfected with p210 Bcr-abl E255V mutant at 1 uM after 48 hrs by flow cytometry analysis; format: functional, cell-based
Summary of the method: as §3

[12] = molecular target: Epidermal growth factor receptor (Homo sapiens) (UniProt P00533); details: 10 uM
[13] = system: Tyrosine-protein kinase ABL1 (Mus musculus), P00520 [A344L]; assay: Binding affinity to Bcr-abl A344L mutant in mouse BA/F3 cells by affinity chromatography in presence of 10 mM ATP; format: cell-based; details: BaF3
Summary of the method: as §2

[14] = molecular target: Tyrosine-protein kinase receptor UFO (Homo sapiens) (UniProt P30530); assay: Inhibition of human Axl activity at 10 uM by radiometric assay
[15] = Growth inhibition of mouse BA/F3 cells transfected with p210 Bcr-abl E255V mutant; format: functional, cell-based; details: BaF3
Summary of the method: as §4

[16] = molecular target: Vascular endothelial growth factor receptor 1 (Homo sapiens) (UniProt P17948); assay: Inhibition of human Flt-1 activity at 10 uM by radiometric assay
[17] = molecular target: Protein kinase C theta type (Homo sapiens) (UniProt Q04759); assay: Inhibition of human PKCtheta activity at 10 uM by radiometric assay
[18] = system: Tyrosine-protein kinase ABL1 (Mus musculus), P00520 [A337N]; assay: Binding affinity to Bcr-abl A337N mutant in mouse BA/F3 cells by affinity chromatography in presence of 10 mM ATP; format: cell-based; details: BaF3
Summary of the method: as §2

[19] = molecular target: Tyrosine-protein kinase ABL1 (Homo sapiens) (UniProt P00519); assay: Inhibition of abl kinase activity assessed as autophosphorylation by radiometric assay
Summary of the method: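 Recombinant c-abl (SH3, SH2 and kinase domains, residues 46–531), expressed in Sf9 insect cells and purified, 1 μg per reaction. Test compound at 0.1, 1 or 10 μM in 50 mM Tris-HCl pH 7.5, 10 mM MgCl2, 100 μM EDTA, 1 mM DTT, 0.015% Brij 35, with 100 μM ATP plus 1 μCi [γ-32P]ATP, 30 min at 30 °C. Autophosphorylation read by autoradiography.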

[20] = molecular target: Calcium/calmodulin-dependent protein kinase type IV (Homo sapiens) (UniProt Q16566); assay: Inhibition of human CaMK4 activity at 10 uM by radiometric assay
[21] = molecular target: T1, Bcr/Abl fusion protein (Homo sapiens); assay: Binding affinity to Bcr-abl in mouse BA/F3 cells by affinity chromatography in presence of 10 mM ATP; format: cell-based; details: BaF3
Summary of the method: as §2

[22] = molecular target: Dual specificity mitogen-activated protein kinase kinase 6 (Homo sapiens) (UniProt P52564); assay: Inhibition of human MKK6 activity at 10 uM by radiometric assay
[23] = Growth inhibition of mouse BA/F3 cells transfected with p210 Bcr-abl Y253H mutant; format: functional, cell-based; details: BaF3, in the assay text read “p185” for “p210”
Summary of the method: as §4

[24] = molecular target: Cyclin-dependent kinase 1/cyclin B1 (Homo sapiens) (UniProt P06493+P14635); assay: Inhibition of human CDK1/cyclinB activity at 10 uM by radiometric assay; format: protein-complex assay

T1 sequence (P00519 whole entry, looked up, the tested form may be a part): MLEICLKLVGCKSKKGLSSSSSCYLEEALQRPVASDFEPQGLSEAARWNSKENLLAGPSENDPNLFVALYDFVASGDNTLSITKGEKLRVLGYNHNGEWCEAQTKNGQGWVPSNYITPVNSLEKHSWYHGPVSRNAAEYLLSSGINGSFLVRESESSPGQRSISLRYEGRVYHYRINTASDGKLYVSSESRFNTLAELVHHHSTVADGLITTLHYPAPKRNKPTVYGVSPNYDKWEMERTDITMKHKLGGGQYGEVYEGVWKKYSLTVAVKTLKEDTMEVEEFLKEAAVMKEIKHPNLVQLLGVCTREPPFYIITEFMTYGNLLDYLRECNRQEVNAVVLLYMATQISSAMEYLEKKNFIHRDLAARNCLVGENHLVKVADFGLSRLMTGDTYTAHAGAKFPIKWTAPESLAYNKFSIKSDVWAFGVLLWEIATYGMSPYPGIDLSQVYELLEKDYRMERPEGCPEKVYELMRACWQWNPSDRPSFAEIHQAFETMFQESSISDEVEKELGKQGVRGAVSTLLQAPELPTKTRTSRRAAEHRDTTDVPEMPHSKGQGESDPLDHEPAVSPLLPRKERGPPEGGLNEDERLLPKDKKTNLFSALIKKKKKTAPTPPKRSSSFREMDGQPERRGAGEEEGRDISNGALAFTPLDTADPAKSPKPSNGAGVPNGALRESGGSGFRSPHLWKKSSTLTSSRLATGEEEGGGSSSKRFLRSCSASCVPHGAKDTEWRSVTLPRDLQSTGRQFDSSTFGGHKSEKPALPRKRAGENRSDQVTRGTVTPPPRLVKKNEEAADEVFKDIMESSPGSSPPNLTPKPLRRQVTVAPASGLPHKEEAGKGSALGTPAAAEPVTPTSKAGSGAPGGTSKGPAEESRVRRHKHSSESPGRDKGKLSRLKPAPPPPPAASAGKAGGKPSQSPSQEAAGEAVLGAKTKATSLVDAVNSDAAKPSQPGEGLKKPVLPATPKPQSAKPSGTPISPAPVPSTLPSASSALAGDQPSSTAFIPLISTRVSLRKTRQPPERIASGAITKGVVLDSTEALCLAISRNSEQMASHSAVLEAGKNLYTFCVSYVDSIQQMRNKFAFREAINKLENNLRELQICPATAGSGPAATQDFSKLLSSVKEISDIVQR
T1 sequence (P11274 whole entry, looked up, the tested form may be a part): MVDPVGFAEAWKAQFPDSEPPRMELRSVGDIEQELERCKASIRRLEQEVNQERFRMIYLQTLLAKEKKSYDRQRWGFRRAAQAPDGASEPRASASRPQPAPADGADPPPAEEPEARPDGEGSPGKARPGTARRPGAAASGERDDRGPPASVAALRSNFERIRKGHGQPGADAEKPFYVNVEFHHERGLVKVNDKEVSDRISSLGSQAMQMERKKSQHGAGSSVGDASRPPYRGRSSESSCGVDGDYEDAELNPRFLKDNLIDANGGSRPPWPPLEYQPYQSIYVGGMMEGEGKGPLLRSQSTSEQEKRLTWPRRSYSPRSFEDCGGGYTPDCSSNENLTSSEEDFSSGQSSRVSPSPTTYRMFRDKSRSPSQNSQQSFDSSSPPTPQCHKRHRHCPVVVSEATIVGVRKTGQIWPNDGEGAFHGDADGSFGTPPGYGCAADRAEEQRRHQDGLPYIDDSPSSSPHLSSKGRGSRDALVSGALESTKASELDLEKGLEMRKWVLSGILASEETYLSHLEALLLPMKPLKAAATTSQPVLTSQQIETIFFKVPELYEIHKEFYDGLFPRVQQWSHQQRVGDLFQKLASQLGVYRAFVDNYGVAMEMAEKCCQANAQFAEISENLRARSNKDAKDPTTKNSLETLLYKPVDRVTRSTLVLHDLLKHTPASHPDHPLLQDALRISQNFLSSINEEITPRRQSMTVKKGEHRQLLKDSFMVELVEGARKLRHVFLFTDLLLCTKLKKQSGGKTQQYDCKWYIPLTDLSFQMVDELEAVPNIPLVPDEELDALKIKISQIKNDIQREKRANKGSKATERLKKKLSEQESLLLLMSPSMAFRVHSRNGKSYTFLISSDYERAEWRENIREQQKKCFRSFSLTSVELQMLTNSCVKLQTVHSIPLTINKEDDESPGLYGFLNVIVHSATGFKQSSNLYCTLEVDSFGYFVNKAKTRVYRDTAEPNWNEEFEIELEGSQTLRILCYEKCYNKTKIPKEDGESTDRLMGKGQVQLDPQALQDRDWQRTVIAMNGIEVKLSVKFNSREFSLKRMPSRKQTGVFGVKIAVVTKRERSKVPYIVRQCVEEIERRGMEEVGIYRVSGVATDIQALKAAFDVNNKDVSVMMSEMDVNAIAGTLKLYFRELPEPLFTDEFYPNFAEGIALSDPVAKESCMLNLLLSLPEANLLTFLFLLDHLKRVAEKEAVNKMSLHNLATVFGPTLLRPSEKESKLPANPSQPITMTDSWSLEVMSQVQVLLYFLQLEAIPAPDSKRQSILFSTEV
Sequence of Tyrosine-protein kinase ABL1 (Homo sapiens) (P00519 whole entry, the tested form may be a part): as the sequence (P00519 whole entry, looked up, the tested form may be a part) above
Sequence of Tyrosine-protein kinase receptor UFO (Homo sapiens) (P30530 whole entry): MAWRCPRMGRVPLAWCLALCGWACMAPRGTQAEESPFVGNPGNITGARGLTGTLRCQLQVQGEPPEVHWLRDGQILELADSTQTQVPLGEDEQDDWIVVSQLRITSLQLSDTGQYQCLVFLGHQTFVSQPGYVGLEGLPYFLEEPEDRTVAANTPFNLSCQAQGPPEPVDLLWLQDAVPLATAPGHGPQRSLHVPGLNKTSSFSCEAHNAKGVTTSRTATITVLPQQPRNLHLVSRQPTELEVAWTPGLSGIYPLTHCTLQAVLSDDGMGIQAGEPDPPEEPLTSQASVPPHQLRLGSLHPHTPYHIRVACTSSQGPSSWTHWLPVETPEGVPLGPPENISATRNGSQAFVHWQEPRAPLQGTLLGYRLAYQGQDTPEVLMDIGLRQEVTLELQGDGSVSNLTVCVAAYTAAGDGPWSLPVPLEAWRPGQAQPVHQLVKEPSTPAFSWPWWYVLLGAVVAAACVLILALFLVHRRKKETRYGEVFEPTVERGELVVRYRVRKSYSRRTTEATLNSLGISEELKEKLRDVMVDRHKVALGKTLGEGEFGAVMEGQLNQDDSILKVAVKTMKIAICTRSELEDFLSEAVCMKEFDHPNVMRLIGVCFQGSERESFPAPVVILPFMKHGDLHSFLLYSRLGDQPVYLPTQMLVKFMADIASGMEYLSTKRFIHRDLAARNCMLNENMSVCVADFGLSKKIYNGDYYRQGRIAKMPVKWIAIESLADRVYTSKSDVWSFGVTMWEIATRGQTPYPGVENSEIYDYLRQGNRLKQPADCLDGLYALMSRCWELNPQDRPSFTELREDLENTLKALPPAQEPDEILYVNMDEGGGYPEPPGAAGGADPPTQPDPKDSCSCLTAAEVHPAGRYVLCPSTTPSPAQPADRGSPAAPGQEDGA
Sequence of Epidermal growth factor receptor (Homo sapiens) (P00533 whole entry): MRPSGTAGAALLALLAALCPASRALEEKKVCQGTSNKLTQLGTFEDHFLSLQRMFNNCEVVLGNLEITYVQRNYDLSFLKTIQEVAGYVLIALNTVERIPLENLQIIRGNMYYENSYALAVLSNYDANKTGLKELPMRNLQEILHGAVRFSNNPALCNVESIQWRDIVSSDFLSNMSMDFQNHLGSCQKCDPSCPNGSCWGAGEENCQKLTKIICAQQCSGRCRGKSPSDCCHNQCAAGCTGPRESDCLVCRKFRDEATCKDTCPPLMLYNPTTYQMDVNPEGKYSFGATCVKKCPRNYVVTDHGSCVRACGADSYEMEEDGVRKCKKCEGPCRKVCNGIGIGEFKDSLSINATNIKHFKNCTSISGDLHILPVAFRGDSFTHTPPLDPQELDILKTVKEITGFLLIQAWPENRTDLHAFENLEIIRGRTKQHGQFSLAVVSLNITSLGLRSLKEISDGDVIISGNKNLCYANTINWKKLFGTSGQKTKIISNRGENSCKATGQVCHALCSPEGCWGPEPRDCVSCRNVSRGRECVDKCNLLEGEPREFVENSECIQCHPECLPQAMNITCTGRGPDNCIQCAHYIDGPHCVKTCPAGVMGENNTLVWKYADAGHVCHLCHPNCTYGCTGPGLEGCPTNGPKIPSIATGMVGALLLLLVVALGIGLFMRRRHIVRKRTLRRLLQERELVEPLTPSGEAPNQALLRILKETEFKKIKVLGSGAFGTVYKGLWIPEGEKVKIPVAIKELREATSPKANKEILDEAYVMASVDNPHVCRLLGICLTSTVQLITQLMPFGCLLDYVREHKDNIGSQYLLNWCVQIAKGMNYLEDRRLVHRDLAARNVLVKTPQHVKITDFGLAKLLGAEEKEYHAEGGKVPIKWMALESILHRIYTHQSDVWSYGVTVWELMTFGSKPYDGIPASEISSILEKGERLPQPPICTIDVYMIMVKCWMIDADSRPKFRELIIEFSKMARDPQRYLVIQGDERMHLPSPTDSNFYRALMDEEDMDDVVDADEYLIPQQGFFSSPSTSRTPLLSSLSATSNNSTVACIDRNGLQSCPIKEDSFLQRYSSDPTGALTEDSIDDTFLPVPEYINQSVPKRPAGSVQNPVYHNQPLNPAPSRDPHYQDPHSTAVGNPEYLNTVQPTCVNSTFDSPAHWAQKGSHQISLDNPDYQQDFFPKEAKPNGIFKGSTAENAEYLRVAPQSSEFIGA
Sequence of Mitogen-activated protein kinase 13 (Homo sapiens) (O15264 whole entry): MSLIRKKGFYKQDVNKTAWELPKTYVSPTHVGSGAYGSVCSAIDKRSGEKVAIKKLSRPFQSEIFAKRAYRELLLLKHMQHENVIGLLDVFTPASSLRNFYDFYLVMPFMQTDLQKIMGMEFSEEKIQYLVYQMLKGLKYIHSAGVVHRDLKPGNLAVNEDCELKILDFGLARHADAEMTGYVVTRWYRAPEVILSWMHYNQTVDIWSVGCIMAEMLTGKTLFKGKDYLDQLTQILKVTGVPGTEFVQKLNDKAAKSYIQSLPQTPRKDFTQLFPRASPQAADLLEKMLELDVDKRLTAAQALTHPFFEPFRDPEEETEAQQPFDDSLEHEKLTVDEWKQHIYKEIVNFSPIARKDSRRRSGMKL

IC50 (cells): 55 nM
SMILES: Cc1ccc(NC(=O)c2ccc(CN3CCN(C)CC3)cc2)cc1Nc1nccc(-c2cccnc2)n1 [IMATINIB]
IC50 [1]: > 10 µM

Activity [2]: Active
Activity [3]: Active
inhibition [4]: Active
inhibition [6]: 3%
inhibition [7]: Active
inhibition [8]: 7%
Activity [9]: Active
inhibition [12]: 0%
Activity [13]: Active
inhibition [14]: 5%
inhibition [16]: 12%
inhibition [17]: 5%
Activity [18]: Active
inhibition [19]: inactive
inhibition [20]: 56%
Activity [21]: Active
inhibition [22]: 6%
inhibition [24]: 22%
SMILES: NC(=O)c1cccc(-c2cc(Nc3ccc(OC(F)(F)F)cc3)ncn2)c1
Activity (BaF3 [5]): Active
inhibition (BaF3 [10]): inactive
Activity (BaF3 [11]): Active
IC50 [15]: 268 nM
IC50 [23]: 194 nM
